Assay results: PubChem BioAssay
Unmarked numbers belong to inactive results. Results filed as inconclusive are left out. The source made the active and inactive calls.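 The calls were made as follows, unless noted: active = inhibition over a set limit, the all-compound mean plus 3 SD, in both replicate runs; inconclusive = over that limit in just one replicate run; inactive = at or under that limit in both runs.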

Assays:
[1] = OD615 S. cerevisiae growth inhibition, permissive medium, pilot counter-assay, permissive growth control for S. cerevisiae lifespan shortening project (AID 705;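 active = growth inhibition above 25% in both replicates, a cutoff set 3 SD above the mean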); conditions: OD615, 24 h, at 10 µM, active compounds read high
Method in brief: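 Timing: 24 h exposure, 30 °C / Material: Saccharomyces cerevisiae strain carrying genetically modified DeaD replicative-lifespan system / Signal: OD at 615 nm / Compound: 10 µM single dose, 0.25% DMSO / Medium: SC raffinose/galactose permissive medium / Evaluation: reduction in yeast growth (OD615)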

[2] = Restrictive medium S. cerevisiae growth inhibition, OD615, pilot screen of yeast lifespan reduction project, restrictive growth control (AID 706;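 active = growth inhibition above a set limit, 3 SD over mean compound inhibition, in both replicates, cut at about 43% in these data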;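 also: modified DeaD lifespan yeast strain shifted to restrictive glucose medium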); conditions: OD615, 48 h, at 10 µM, active compounds read high
Method in brief: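 System: Engineered S. cerevisiae DeaD strain | Detection: OD615 | Buffer or medium: CSMM-D glucose medium | Doses: 10 µM compound, 0.25% DMSO | Timing: 4 h pre-growth plus 48 h compound exposure, 30 °C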

[3] = viability gain of MRP-1-high H69AR cells under doxorubicin, pilot screen, MRP-1 activator project, CellTiter-Glo, duplicate (AID 807;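 active = viability increase at or above a cutoff of the median across tested compounds plus 3 SD, cut at about 8.5% in these data, passing the limit was not always enough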;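 also: compound pretreatment 18-22 h then 72 h combined with doxorubicin; 0% = doxorubicin alone and 100% = vehicle without doxorubicin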); conditions: H69AR viability with doxorubicin, CellTiter-Glo luminescence; at 10 µM; active compounds read high
[4] = growth suppression of beta-catenin knockout HCT116, pilot screen, human colon tumor cells (AID 823;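 active = cell viability at or below a set limit in both duplicate runs, the limit being the all-compound median minus 4 SD, cut at about 23% in these data, passing the limit was not always enough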;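 also: 0% = wells killed by 20 µM Hyamine and 100% = untreated DMSO cell wells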); conditions: CellTiter-Glo, 60 h, at 10 µM, active compounds read low
[5] = growth suppression of PTEN-deleted HCT116, pilot screen, cell-based, HCT116 clonal line, CellTiter-Glo (AID 824;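 active = viability at or below 27.92% in each of two runs, the all-compound median minus 4 SD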;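 also: 0% = 20 µM Hyamine control and 100% = vehicle cell control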); conditions: 60 h, at 10 µM, active compounds read low
[6] = inhibitors of the yeast RAM network, pilot screen, dse1pr::URA3 reporter, 5-FOA selection (AID 869);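 also: 0% = DMSO wells with no growth and 100% = 10 µM 1-NA-PP1 with full growth; RAM network block rescues cells from 5-FOA so hits raise OD615 growth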; conditions: S. cerevisiae dse1pr::URA3 5-FOA growth, OD615, 2 d; at 10 µM; active compounds read high; strain carries analog-sensitive mutant Cbk1 kinase
[7] = RAM signaling pathway blockade in yeast – S. cerevisiae, Pdr1DBD-CYC8 efflux-inhibited sensitized strain, primary screen (AID 1298;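 active = RAM network inhibition above 8.4% in each of two replicates, 3 SD over the compound average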;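 also: 0% = DMSO untreated cells without growth and 100% = 10 µM 1-NA-PP1 full growth; higher means more yeast growth rescued from 5-FOA killing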); conditions: S. cerevisiae cbk1-as DSE1-URA3 strain, 5-FOA growth OD615, 2 d; at 50 µM; active compounds read high

Row | SMILES | growth inhibition [1] [%] | growth inhibition [2] | viability increase [3] [%] | viability [4] [%] | viability [5] [%] | inhibition [6] [%] | RAM network inhibition [7] [%]
1 | CCCOc1ccc(NC(=O)c2c(-c3ccccc3)noc2C)cc1 | -3.83 | -7.54% | -1.84 | 103 | 90.5 | 1.34 | 2.96
2 | Cc1ccc(-c2nc(CS(=O)CC(=O)NCCN3CCOCC3)c(C)o2)cc1 (stereo not drawn) | -6.06 | 2.29% | -0.04 | 92.9 | 98 | 1.84 | 2.15
3 | CCOC(=O)C1CCCN(C(=O)c2ccc(CS(=O)(=O)c3ccc(C)cc3)o2)C1 (stereo not drawn) | -0.315 | -6.29% | -2.78 | 110 | 101 | 1.16 | 3.23
4 | CCc1ccc(NC(=O)C2CC=CCC2C(=O)O)cc1 (stereo not drawn) | 6.68 | 5.45% | 0.72 | 98.1 | 98.9 | -0.5 | 4.12
5 | Cc1cc(C(=O)CN2CC(C)OC(C)C2)c(C)n1-c1ccccc1 (stereo not drawn) | 0.61 | -5.6% | -1.04 | 97.6 | 99.6 | 1.83 | 7.04
6 | CCOC(=O)C1C(=O)OC2(CCOC(C)(C)C2)C1C(=O)OCC (stereo not drawn) | 1.65 | 7.69% | -0.15 | 105 | 100 | 1.38 | 0.98
7 | O=C(CCSc1ccccc1)NCCSc1ccccn1 | -12.8 | -12% | -2.49 | 96.3 | 94.6 | 2.69 | 0.53
8 | C=CCn1c2ccccc2c2nnc(SCN3C(=O)c4ccccc4C3=O)nc21 | 7.65 | 48.4% (active) | -4.7 | 100 | 93.7 | 3.45 | 4.65
9 | CCn1c(SCC(=O)Nc2ccccc2C(=O)OC)nc2c1c(=O)n(C)c(=O)n2C | -6.03 | -4.93% | -3.55 | 92 | 86.6 | 3.68 | 5.2
10 | CCc1nnc(NC(=O)c2ccc(S(=O)(=O)N(CCOC)CCOC)cc2)s1 | -9.86 | -3% | 3.39 | 115 | 107 | 0.77 | 1.29
11 | O=C(NC1CSC/C1=N\O)c1ccccc1 (stereo not drawn) | -9.51 | -1.84% | -2.52 | 103 | 101 | 1.17 | 1.84
12 | Cn1c(=O)c2c(nc(SCCN3CCOCC3)n2Cc2ccccc2Cl)n(C)c1=O | -14.9 | 1.19% | -5.35 | 91.8 | 94.9 | 0.27 | 5
13 | COc1ccc(C2C3=C(Nc4ncnn42)c2ccccc2CCC3)cc1 (stereo not drawn) | -12.5 | -17.7% | -1.45 | 91.7 | 89.1 | 1.9 | 3.32
14 | CCCC(=O)c1c(NC)cc(C)oc1=O | -7.03 | 4.71% | -0.53 | 97.2 | 92.2 | 0.62 | 3.99
15 | O=C(NCC(c1cccnc1)N1CCN(c2ccccc2F)CC1)c1ccccc1 (stereo not drawn) | -9.54 | -2.34% | -4.21 | 88.5 | 82.4 | 1.75 | 1.21
16 | O=C(NC1CCCCC1)C1CC(=O)N(c2ccc(Cl)cc2)C1 (stereo not drawn) | -4.29 | 1.57% | -0.58 | 95.5 | 90.4 | 1.29 | 2.04
17 | COCCn1c(=O)[nH]c2cc(C(=O)NCCN3CCN(c4ccccc4)CC3)ccc2c1=O | -5.1 | 7.77% | -0.22 | 92.5 | 93.2 | 1.11 | 3.35
18 | Cc1cc2cc(CNS(=O)(=O)c3ccccc3)ccc2n1C | -4.47 | 3.34% | -1.48 | 85.2 | 86.2 | 0.71 | 2.49
19 | Cc1ccc2oc(=O)c3cnn(CC(=O)N4CCN(c5ccccn5)CC4)c3c2c1 | -7.07 | -17.7% | -1.28 | 91.8 | 87.6 | 1.41 | -0.31
20 | Cc1ccc(-n2ncc3c(NCCCn4ccnc4)ncnc32)c(C)c1 | -3.41 | -7.83% | -0.58 | 88.8 | 90.6 | 1.5 | 2.5
21 | CCCOc1ccc(N2C(=O)CC(N3CCN(c4ccccc4OC)CC3)C2=O)cc1 (stereo not drawn) | 0.31 | -41.2% | 0.03 | 97.6 | 90.8 | 2.04 | 5.49
22 | CCOC(=O)c1nn(-c2ccc3c(c2)CCN3C(C)=O)cc1O | -3.56 | -5.95% | -1.4 | 101 | 92.7 | 0.375 | 3.05
23 | CCCCCSc1nc2c(c(=O)[nH]c(=O)n2C)n1CC | -13.1 | 1.94% | -3.9 | 88 | 88 | 1.18 | -1.69
24 | COc1cc(C2N(c3ccccc3)CCN2c2ccccc2)ccc1OC(C)=O | -18.8 | -13.6% | 0.59 | 96.3 | 94.5 | 0.44 | 2.35
